Here are results for 20 molecules from ChEMBL document CHEMBL4602632, “Synthesis and anti-Mycobacterium tuberculosis activity of imide-β-carboline and carbomethoxy-β-carboline derivatives” (Eur J Med Chem, 2020).

Molecules are shown by their SMILES. ≈ marks a conversion by molar mass, not a printed value.

In data set [1] the test system is Mycobacterium tuberculosis. The experiment in a line: Antimycobacterial activity against Mycobacterium tuberculosis H37Rv assessed as reduction in bacterial growth incubated for 7 days by resazurin dye based assay. The data set is classed as functional. As to conditions: 168 h. The method, boiled down: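 REMA broth microdilution: DMSO stocks diluted in 7H9-OADC, standardized inoculum added, final 0.98 to 250 μg/mL; 7 days at 35 °C in normal atmosphere, then 0.01% resazurin and a further 24 h at 35 °C. Read visually. MIC is the lowest concentration preventing the blue-to-pink change. Three independent assays on different days; isoniazid reference, medium, sterility and growth ±2.5% DMSO controls.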
In general terms: The colour change of resazurin is a common sign of viable cells or microbes.

A short description of data set [2]: Selectivity index, ratio of CC50 for African green monkey Vero cells to MIC for Mycobacterium tuberculosis BRF57. In kind it is toxicity.
Data set [3] is described as follows: Selectivity index, ratio of CC50 for African green monkey Vero cells to MIC for Mycobacterium tuberculosis 91. In kind it is toxicity.
Data set [4] in a line: Selectivity index, ratio of CC50 for African green monkey Vero cells to MIC for Mycobacterium tuberculosis 19. The data set is classed as toxicity.
The nature of data set [5]: Selectivity index, ratio of CC50 for African green monkey Vero cells to MIC for Mycobacterium tuberculosis 3614. In kind it is toxicity.
A short description of data set [6]: Selectivity index, ratio of CC50 for African green monkey Vero cells to MIC for Mycobacterium tuberculosis BRF16. In kind it is toxicity.
Data set [7] can be described thus: Selectivity index, ratio of CC50 for African green monkey Vero cells to MIC for Mycobacterium tuberculosis 73A. In kind it is toxicity.
A short description of data set [8]: Selectivity index, ratio of CC50 for African green monkey Vero cells to MIC for Mycobacterium tuberculosis BRF45. The data set is classed as toxicity.
Data set [9] can be described thus: Selectivity index, ratio of CC50 for African green monkey Vero cells to MIC for Mycobacterium tuberculosis BRF14. In kind it is toxicity.
The nature of data set [10]: Selectivity index, ratio of CC50 for African green monkey Vero cells to MIC for Mycobacterium tuberculosis 71A. In kind it is toxicity.
Data set [11] is described as follows: Cytotoxicity against African green monkey Vero cells assessed as reduction in cell viability incubated for 24 hrs by MTT assay. In kind it is cell-based. As to conditions: chlorocebus sabaeus. An outline of the steps:
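VERO (ATCC CCL81) cells grown in DMEM with 10% FBS at 37 °C, 5% CO₂. Seeded at 5 × 10⁴ cells/well for 24 h, then exposed to 1.95–1000 μg/mL in DMEM for 24 h. Washed with PBS, MTT (2 mg/mL in PBS) added for 4 h, dissolved in DMSO, A550 read. CC50 is the highest concentration leaving 50% of cells viable versus control. Three independent assays.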
(Tetrazolium assays rely on reduction of a dye to a coloured formazan, in cell work by metabolically active cells.)

The nature of data set [12]: Selectivity index, ratio of CC50 for African green monkey Vero cells to MIC for Mycobacterium tuberculosis H37Rv. In kind it is toxicity. An outline of the steps:
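Selectivity index computed as the CC50 from VERO MTT assay divided by the REMA MIC against H37Rv.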

In general, MIC refers to the smallest concentration in the dilution series that meets the test's criterion for growth inhibition. On to `COC(=O)c1cc2c([nH]c3ccccc32)c(-c2ccc(O)c(OC)c2)n1`, for which, in [1], the minimum inhibitory concentration (MIC) turned out to be 718 µM (≈ 250 µg/mL).

Consider `COC(=O)c1cc2c([nH]c3ccccc32)c(-c2ccc(OC)cc2)n1`, for which the minimum inhibitory concentration (MIC) in data set [1] stood at 579 µM (≈ 192 µg/mL).

The CC50 is the concentration giving 50% cytotoxicity. With `O=C(NN1C(=O)c2ccccc2C1=O)c1cc2c([nH]c3ccccc32)c(-c2cccc([N+](=O)[O-])c2)n1`, the selectivity ratio in data set [2] is < 2.6; in [3], < 2.6; in [4], 5.2; in [5], 5.2; in data set [6] it was 5.2; in [7], 5.2. Besides, the selectivity ratio in data set [8] is 5.2; in data set [9], 2.6; in [10], < 2.6; in data set [12], 5.2. For the same molecule, the CC50 at 24 h in data set [11] was found to be 650 µM. In addition, the MIC in data set [1] is 262 µM (≈ 125 µg/mL).

Consider `COC(=O)c1cc2c([nH]c3ccccc32)c(-c2ccc(F)cc2)n1`, for which the MIC in data set [1] is > 781 µM.

Take `COC(=O)c1cc2c([nH]c3ccccc32)c(-c2ccccc2Cl)n1`: in data set [1], the minimal inhibitory concentration (MIC) was > 744 µM.

For the molecule `O=C(NN1C(=O)CCC1=O)c1cc2c([nH]c3ccccc32)c(-c2cccc([N+](=O)[O-])c2)n1`, the MIC in [1] was > 583 µM.

Turning to `CN(C)c1ccc(-c2nc(C(=O)NN3C(=O)c4ccccc4C3=O)cc3c2[nH]c2ccccc23)cc1`, in [1], the MIC was > 526 µM.

As to `O=C(NN1C(=O)c2ccccc2C1=O)c1cc2c([nH]c3ccccc32)c(-c2ccccc2)n1`, the selectivity ratio in data set [2] worked out at 7.2; in data set [3], 7.2; in data set [4], 14.4; in [5], 14.4; in [6], 7.2; in data set [7], 14.4. Besides, the selectivity ratio in [8] stood at 14.4; in [9] it was 7.2; in [10] it was 7.2; in data set [12], 7.2. The half-maximal cytotoxic concentration (CC50) at 24 h in data set [11] came out at 900 µM. The MIC in data set [1] worked out at 289 µM (≈ 125 µg/mL).

On to `COc1ccc(-c2nc(C(=O)NN3C(=O)c4ccccc4C3=O)cc3c2[nH]c2ccccc23)cc1`, for which, in data set [1], the MIC was > 541 µM.

With `COC(=O)c1cc2c([nH]c3ccccc32)c(-c2ccccc2)n1`, in [1], the MIC is > 828 µM.

Take `COC(=O)c1cc2c([nH]c3ccccc32)c(-c2cccc([N+](=O)[O-])c2)n1`: the minimal inhibitory concentration (MIC) in [1] was determined as 720 µM (≈ 250 µg/mL).

In the case of `NNC(=O)c1ccncc1` [ISONIAZID], the minimum inhibitory concentration (MIC) in [1] was 0.06 µM (≈ 0.00823 µg/mL).

In the case of `O=C(NN1C(=O)c2ccccc2C1=O)c1cc2c([nH]c3ccccc32)c(-c2ccccc2Cl)n1`, the minimum inhibitory concentration (MIC) in data set [1] stood at 536 µM (≈ 250 µg/mL).

Take `COc1cc(-c2nc(C(=O)NN3C(=O)c4ccccc4C3=O)cc3c2[nH]c2ccccc23)ccc1O`: the MIC in data set [1] came out at 523 µM (≈ 250 µg/mL).

As to `O=C(NN1C(=O)C=CC1=O)c1cc2c([nH]c3ccccc32)c(-c2ccc(F)cc2)n1`, the minimal inhibitory concentration (MIC) in [1] worked out at 625 µM (≈ 250 µg/mL).

In the case of `COc1ccc(-c2nc(C(=O)NN3C(=O)CCC3=O)cc3c2[nH]c2ccccc23)cc1`, the minimal inhibitory concentration (MIC) in data set [1] was > 604 µM.

With `COC(=O)c1cc2c([nH]c3ccccc32)c(-c2ccc(N(C)C)cc2)n1`, the selectivity ratio in data set [2] is 3.48; in data set [3], 6.96; in data set [4], 13.9; in data set [5], 13.5; in [6], 3.48; in data set [7], 13.9. Also, the selectivity ratio in data set [8] is 13.9; in data set [9], 1.74; in data set [10], < 1.74; in data set [12], 3.48. For the same molecule, in [11], the cytotoxic concentration (CC50) at 24 h turned out to be 435 µM. Also, in data set [1], the minimum inhibitory concentration (MIC) turned out to be 362 µM (≈ 125 µg/mL).

For `O=C(NN1C(=O)c2ccccc2C1=O)c1cc2c([nH]c3ccccc32)c(-c2ccc(F)cc2)n1`, the selectivity ratio in [2] was 6.1; in data set [3], 6.1; in data set [4], 12.2; in [5] it was 12.2; in data set [7], 12.2; in data set [8], 12.2. The selectivity ratio in data set [9] was determined as 12.2; in data set [10], 6.1; in data set [12], 6.1. In data set [11], the CC50 at 24 h is 762 µM. In addition, the minimum inhibitory concentration (MIC) in data set [1] was 278 µM (≈ 125 µg/mL).

Regarding `O=C(NN1C(=O)C=CC1=O)c1cc2c([nH]c3ccccc32)c(-c2ccccc2)n1`, the minimal inhibitory concentration (MIC) in data set [1] is 654 µM (≈ 250 µg/mL).

As to `O=C(NN1C(=O)CCC1=O)c1cc2c([nH]c3ccccc32)c(-c2ccc(F)cc2)n1`, the selectivity ratio worked out at 2.16 in data set [2]; 2.16 in data set [3]; 4.32 in data set [4]; 4.32 in data set [5]; 4.32 in data set [6]; 8.64 in data set [7]. Further, the selectivity ratio in data set [8] stood at 8.64; in [9], 4.32; in [10], 2.16; in data set [12] it was 2.16. Also, the CC50 at 24 h in data set [11] amounted to 270 µM. The MIC in data set [1] was 311 µM (≈ 125 µg/mL).
